# L major viab – reduces viability of Leishmania major promastigotes | resazurin fluorescence viability | inhibition, % at 10 µM | 200,000 tested, 9% active; in the data active = inhibition above about 50%;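 note: promastigotes grown with compound for 44 hours at 28 °C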
# Redox H2O2 prof – compounds producing H2O2 with reducing agent – biochemical, NIH compound library profiling, artefact control for MLSCN library redox annotation, primary screen | DTT-dependent redox cycling H2O2, phenol red/HRP absorbance; 100% = 100 µM peroxide control, 0% = buffer | activation, % at 10 µM | 200,000 tested, 0.03% active | AID 878;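 active = activation of at least 50% relative to the plate's high and low controls in the primary single-dose screen; inactive = activation below 50%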;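 note: compound incubated with DTT at 0.8 mM final as the reducing agent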
# MPTP inh – inhibitors of mitochondrial permeability transition pore | isolated mouse mitochondria, Ca2+ swelling absorbance, 30 min | inhibition, % at 10 µM | 360,000 tested, 1.4% active;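 active = inhibition of 50% or more, scaled per plate between neutral and stimulator controls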;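 note: 0% = DMSO wells given calcium and 100% = 1 mM EGTA wells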
# Lipid droplet – modulators of hepatic lipid droplet formation; inhibition, % at 6.5 µM; AID 1656; AML12 mouse hepatocytes, oleate lipid droplets, BODIPY imaging; 240,000 tested, 0.4% active;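 active = lipid droplet intensity inhibited by at least 50%, with more than 500 cells counted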
#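 Material – AML12 mouse liver cells · Also added – oleate loading, 100 µM · Compound dosing – 6.5 µM single-point dosing · Times – overnight treatment with compound plus oleate · Measured by – fluorescence imaging, 20x objective, two fields per well · Read-out – percent inhibition of filter-corrected integrated lipid droplet intensity per well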
# T cruzi inh – blocks replication of Trypanosoma cruzi; T. cruzi beta-gal in NIH3T3, luminescence, 90 h; inhibition, % (no concentration beside the values); 300,000 tested, 1.4% active; AID 1885;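 active = mean inhibition across valid replicates above about 55%, limit read from the data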;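 note: signal also drops with host cell toxicity which is not excluded here; 0% = plate median of DMSO wells and 100% = zero luminescence signal; higher percent means less beta-gal luminescence so fewer parasites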
#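 System: NIH/3T3 fibroblasts plus reporter T. cruzi. Medium: DMEM plus 2% FBS. Probe or stimulus: 5000 reporter trypomastigotes per well. Compound: single 50 nL compound addition per well in DMSO. Incubation: co-culture of at least 90 h after 3 h attachment. Detection: GalScreen β-gal luminescence, detergent lysis, 60 min. Evaluation: parasite load inhibition, %.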
# Active calls of the source: *; ? = inconclusive; / = not tested or not shown. This is one part of a sample in which hits are shown more often than they occur.
SMILES,L major viab,Redox H2O2 prof,MPTP inh,Lipid droplet,T cruzi inh
CCOC(=O)CC(=O)CSc1nc2ccc(OC)cc2cc1C,-3,0,-1,-3,20
O=C(NC1CCCCC1)C(c1ccncc1)N(Cc1ccc(F)cc1)C(=O)c1ccccn1 (stereo unspecified),/,/,0,-17,28
CCCOc1ccc(OCCCCNC(C)CC)cc1 (stereo unspecified),99*,0,0,0,22
COCCn1c(SCC(=O)NC(=O)NC2CCCC2)nc2ccccc2c1=O,/,/,2,/,/
O/N=C\c1cnc(N2CCN(c3ccccc3)CC2)s1,/,/,0,7,-9
O=C(CCSc1ccccn1)c1ccccc1,77*,-1,3,-11,19
COc1ccc2[nH]c3c(N4CC(C)OC(C)C4)ncnc3c2c1 (stereo unspecified),39,0,/,8,3
N#C/C(=C/c1ccc(Oc2ccc([N+](=O)[O-])cn2)cc1)C(=O)N1CCOCC1,66*,0,-1,9,-2
Cc1ccc(C(=O)CSc2nc3cc(S(=O)(=O)N4CCOCC4)ccc3o2)cc1,-5,-1,-1,/,-27
COC(=O)c1c(NC(=O)CN2CCN(Cc3ccc4c(c3)OCO4)CC2)sc(C)c1C,49,0,2,/,59*
CC1CN(c2ccc([N+](=O)[O-])nc2)CC(C)O1 (stereo unspecified),-5,0,1,0,18
Fc1ccc(-n2cc(-c3ccccc3)[n+]3c2SCC3)cc1,3,0,0,5,4
Cc1ccc(C(=O)N2N=C(c3ccc(Br)cc3)CC2c2ccccc2O)cc1 (stereo unspecified),/,/,2,16,55*
COc1ccccc1-c1cc(C(=O)NC2CCN(C)CC2)c2ccc(Cl)c(C)c2n1,/,/,-3,-3,59*
COc1cccc(-c2csc(N3CCN(C(=S)Nc4ccccc4OC)CC3)n2)c1,93*,-8,2,/,17
CC(C)n1c(NCc2nc3ccccc3n2C)nc2ccccc21,60*,-3,1,3,2
Fc1cccc(NC(=S)NCc2ccccn2)c1,63*,0,0,-2,-7
Cc1ccc(C(c2nnnn2Cc2cccs2)N2CCN(Cc3ccc4c(c3)OCO4)CC2)cc1 (stereo unspecified),78*,2,1,-4,12
C/C(=N\NC(=O)c1ccc(Cl)c(Cl)c1)c1ccc(Br)s1,11,1,2,1,70*
C/C(=N\NC(=O)c1ccc2ccccc2c1)c1cccs1,/,/,-1,-4,/
CCOC(=O)c1c(C)[nH]c(C(=O)OCC(=O)Nc2ccccc2)c1C,/,/,0,/,/
O=C(Nc1ccccc1)C1=C[C@H](C2CCCCC2)C[C@H](OCCCCO)O1,/,/,1,/,21
Cc1ncc(CN2CCCC(CCC(=O)NCc3ccccc3F)C2)s1 (stereo unspecified),77*,-1,-1,0,61*
COc1ccc(-n2nc3c(c2NC(=O)C(C)Oc2ccccc2)CS(=O)C3)cc1 (stereo unspecified),/,/,2,24,-16
CC(C)c1nc(SCC(=O)N2CCCc3ccccc32)c2c(=O)n(C)c(=O)n(C)c2n1,51*,-1,1,-11,25
SMILES,L major viab,Redox H2O2 prof,MPTP inh,Lipid droplet,T cruzi inh
Cc1ccc(NC(=O)Nc2ccc3c(c2)CCC3)cc1C,/,/,0,-12,0
O=C(c1ccc(Cl)cc1)c1ccc(OCC(O)CN2CCOCC2)cc1 (stereo unspecified),63*,0,-6,8,18
CN(C)Cc1c(-c2ccc(Cl)cc2)nc2ccc(Cl)cn12,68*,-1,0,-32,17
O=C(Nc1ccc2ccccc2c1)N1CCCN(CCOc2ccccc2)CC1,/,/,3,1,4
Cc1ccc(C(CNC(=O)c2ccc(Br)o2)N2CCN(C)CC2)cc1 (stereo unspecified),/,/,-2,/,10
CCCOc1ccc(S(=O)(=O)n2cc(F)c(=O)[nH]c2=O)cc1,/,/,-1,-18,22
N#CCCCc1cc2ccccc2cn1,/,/,0,/,/
O=C(NCc1ccccc1)C1CCN(S(=O)(=O)c2cc([N+](=O)[O-])ccc2Cl)CC1,3,0,2,1,22
O=C(Nc1cccnc1)c1ccc(Cl)c(S(=O)(=O)N2CCc3ccccc32)c1,59*,-1,1,8,10
COCCNC(=O)C(c1ccc(C)cc1)N(C(=O)CCC(=O)Nc1ccccn1)C1CCCCC1 (stereo unspecified),/,/,0,0,-4
CN1CCN(C(c2ccc(F)cc2)c2ccc3cccnc3c2O)CC1 (stereo unspecified),/,/,-2,/,/
CC1CCN(C2=C(NS(=O)(=O)c3ccc(Cl)cc3)C(=O)c3ccccc3C2=O)CC1,38,0,2,70*,2
COc1ccc(N=N/C(=C\O)C(=O)c2cccs2)cc1,69*,0,0,28,1
O=C(NCCCN1CCOCC1)c1cc2c(s1)CCCC2,91*,1,-5,0,-2
COc1ccc(CC2SC(=Nc3ccc(F)cc3)NC2=O)cc1 (stereo unspecified),4,0,1,-8,4
Cc1ccc[n+](CC(=O)Nc2ccc(C)c(C)c2)c1,/,/,0,0,-12
CCc1ccc(Nc2n[n+](-c3ccccc3)c(-c3ccc(OCc4ccccc4)cc3)s2)cc1,/,/,2,-2,55*
Cn1c(CNc2nc3ccccc3n2C)nc2ccccc21,50*,-3,-2,/,-4
O=C(NCC1(N2CCCCC2)CCCCC1)c1cccc(S(=O)(=O)Nc2ccc(F)cc2)c1,/,/,-3,/,/
CC(=O)Nc1ccc(NC(=O)c2csc([C@@H]3C[C@H](O)[C@@H](CO)O3)n2)cc1,/,/,0,/,/
COc1ccc(S(=O)(=O)N[C@H](C(=O)N2CC[C@@]3(O)CCCC[C@H]3C2)c2ccccc2)cc1,7,0,1,/,-11
O=C(Nc1cccc(Cl)c1)c1ccc(NCCCN2CCOCC2)c([N+](=O)[O-])c1,99*,-1,-6,/,24
Cc1nc(C(F)(F)F)c(C(=O)N/N=C(\N)c2ccccn2)s1,96*,0,-3,5,-15
CNS(=O)(=O)c1cnccc1N1CCN(c2cccc(C(F)(F)F)c2)CC1,99*,2,0,/,33
C/C(=N/NC(N)=S)c1ccc(Br)s1,4,0,1,11,61*
SMILES,L major viab,Redox H2O2 prof,MPTP inh,Lipid droplet,T cruzi inh
CN(C)CC(C)(C)CNS(=O)(=O)c1ccc(Cl)c(Cl)c1,80*,-1,-1,3,43
CC1CCN(CC(O)COC2CC(C)CC(C)(C)C2)CC1 (stereo unspecified),/,/,0,/,6
COc1ccc(N(C(=O)c2ccccc2C)S(=O)(=O)c2cccs2)cc1,94*,0,0,?,-15
COc1ccc(COc2cc(-c3cccc(OC)c3)nc3ccc(NC(=O)c4cccnc4)cc23)cc1,100*,0,-1,-3,38
Cn1c(C(=O)NCCN2CCN(c3ccccc3F)CC2)cc2c(=O)n(C)c3ccccc3c21,51*,0,0,-9,16
O=C(Oc1c(CN2CCOCC2)cc(Cl)c2cccnc12)c1ccc(F)cc1,100*,0,-6,-6,56*

# High-throughput results deposited in PubChem by several laboratories.
